# Laboratory results published in ChEMBL document CHEMBL1134393, “Synthesis and biological activity of analogues of the antidiabetic/antiobesity agent 3-guanidinopropionic acid: discovery of a novel aminoguanidinoacetic acid antidiabetic agent” (2001).
# Tested on: not listed separately
# Experiment: In vivo blood glucose was determined in obese, hyperglycemic, hyperinsulinemic, insulin-resistant […] after a dose of 500 mg/kg for 4 days
# Format: functional, Mus musculus
# In short: (§1)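 KKAy mice (KK female × Ay male cross) allocated to treatment or control groups (n = 6) after pretest glucose. Compound given in food, equivalent to 500 mg/kg per day for 4 days. Nonfasting blood drawn from the retroorbital sinus; glucose measured by autoanalyzer. Result expressed as treated/control glucose ratio (T/C). Wilcoxon rank sum test applied when T/C < 0.80.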
row,Structure (SMILES),MISS T/C
1,N=C(N)NCCC(=O)O [OMPENACLID],0.52

# Tested on: not listed separately
# Experiment: In vivo blood glucose was determined in obese, hyperglycemic, hyperinsulinemic, insulin-resistant KKAy mice after a dose of 500 mg/kg for 4 days
# Format: functional, Mus musculus
# In short: as §1
row,Structure (SMILES),MISS T/C
1,O=C(O)CCn1ccnc1,0.81
2,Cl.N=C(N)CSCC(=O)O,0.92
3,CCCCCC(CN=C(N)N)C(=O)O (stereo unspecified),0.79
4,Cl.NC(N)=NC[C@@H](N)C(=O)O,0.92
5,CCCCCCN=C(N)NCCC(=O)O,0.85
6,Cl.Cl.N/C(=N\CCC(=O)O)c1ccccc1N,0.92
7,N=C(N)N1CCCCC1CC(=O)O (stereo unspecified),0.91
8,CC(CC(=O)O)N=C(N)N (stereo unspecified),0.77
9,N=C(N)NCCCC(=O)O,0.8
10,NC(N)=NC[C@H](N)C(=O)O,0.35
11,O=C(O)CCNc1[nH]cnc2ncnc1-2,0.85
12,CC(=O)NC(=N)NCCC(=O)O,0.88
13,CN(C)C(=N)SCCC(=O)O.Cl,1.08
14,N=C(N)c1cccn1CCC(=O)O,0.93
15,O=C(O)CCNC1=NCCS1,0.85
16,Cl.N=C(N)SCC(=O)O,0.86
17,N=C(N)NCC(S)C(=O)O (stereo unspecified),0.83
18,CN(CCC(=O)O)C(=N)N,1.02
19,O=C(O)CCn1cccn1,1.11
20,N=C(N)c1ccccc1NCCC(=O)O,0.73
21,COC(=O)NC(=N)NCCC(=O)O,0.88
22,C/N=C(\N)SCCC(=O)O.Cl,0.59
23,Nc1ncnc2nn(CCC(=O)O)cc12,1.08
24,N=C(N)NC(CC(=O)O)c1ccccc1 (stereo unspecified),0.95
25,N=C(N)NCCC[C@H](N)C(=O)O [ARGININE],1.02

row,Structure (SMILES),MISS T/C
1,N=C(N)N[C@H]1CCC[C@@H]1C(=O)O,0.9
2,N=C(N)N[C@H]1CCCC[C@H]1C(=O)O,0.92
3,O=C(O)CCNc1nccs1,0.99
4,CCCCCC(CC(=O)O)N=C(N)N (stereo unspecified),0.88
5,N=C(N)S/C=C\C(=O)O [ZAPA],0.68
6,Nc1ncnc2c1cnn2CCC(=O)O,1.27
7,N=C(N)NCC(O)C(=O)O (stereo unspecified),1.1
8,N=C(N)NCC(=O)O [GUANIDINO ACETATE],0.62
9,O=C(O)CCNc1nc2ccccc2s1,0.87
10,N=C(N)N1CCCC(C(=O)O)C1 (stereo unspecified),1
11,O=C(O)CCNc1nc2ccccc2[nH]1,0.95
12,N=C(N)c1ccc(CC(=O)O)[nH]1,1.1
13,Cl.N=C(N)S/C=C\C(=O)O,0.95
14,Nc1cccc(CC(=O)O)n1,1.08
15,Cl.N=C(N)SCCCC(=O)O,0.87
16,CSC(=N)NCCC(=O)O,1.1
17,O=C(O)CCNc1ccccn1,0.2
18,Cl.N=C(N)NCCC(=O)NO,1.05
19,N#CN/C(N)=N\CCC(=O)O,0.92
20,O=C(O)CCNc1ncccn1,1.01
21,Cl.N=C(N)CCCC(=O)O,0.93
22,C/N=C(\NC)SCCC(=O)O.Cl,1.06
23,N[C@@H](Cc1c[nH]cn1)C(=O)O [HISTIDINE],0.8
24,N/C(=N/CCC(=O)O)N[N+](=O)[O-],0.84
25,N=C(N)NCCc1nnn[nH]1,0.94

row,Structure (SMILES),MISS T/C
1,N=C(N)NNCC(=O)O,0.61
2,N=C(N)NCCP(=O)(O)O,0.81
3,O=C(O)Cc1c[nH]cn1 [IMIDAZOLE ACETIC ACID],0.68
4,CCc1cc(O)nc(NCCC(=O)O)n1,0.96
5,N=C(N)N[C@H]1CCCC[C@@H]1C(=O)O,0.93
6,C/N=C(\N)NCCC(=O)O,1.02
7,N=C(N)N[C@H]1CCC[C@H]1C(=O)O,0.97
8,N=C(N)NCCS(=O)(=O)O,0.91
9,Cl.N=C(N)NC/C(=N/O)C(=O)O,0.97
10,CCOC(=O)CCN=C(N)N.Cl,0.87
11,Cl.NC(=O)CCN=C(N)N,0.96
12,CNC(CN=C(N)N)C(=O)O.Cl.Cl (stereo unspecified),0.96
13,N=C(N)Nc1ccc(C(=O)O)cc1 [4-GUANIDINO-BENZOIC ACID],0.8
14,N/C(S)=N/CCC(=O)O,0.99
15,NC(=O)NCCC(=O)O,1.06
16,N=C(N)SCCC(=O)O,0.53
17,CC(CN=C(N)N)C(=O)O (stereo unspecified),0.86
18,CC(=N)NCCC(=O)O,0.77
19,N=C(N)NOCC(=O)O,0.83
20,N=C(N)NCC(Cc1ccccc1)C(=O)O (stereo unspecified),0.93
21,N=C(N)NCCc1c[nH]c(S)n1,0.8
22,Nc1ccc[n+](CC(=O)O)c1.[Cl-],0.94
23,Nc1cccc[n+]1CCC(=O)[O-],1.07
24,O=C(O)CCNC1=NCCN1,0.97

# Tested on: A10
# Experiment: (§2) In vitro [14C]- creatine uptake (1 mM) was determined in rat A10 smooth muscle cells at a concentration of (1 mM)
# Format: functional
# In short: (§3)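 Rat A10 smooth muscle cells grown in DMEM with 10% FBS and used in log-phase growth. Cells washed, then incubated at 37 °C in Hanks buffer (pH 7.4, 10 mM Hepes, 20 mM glucose, 0.2% fatty-acid-free BSA) with [14C]creatine (1 mM) plus test compound (1 mM) for 30–120 min. Ice-cold washes, NaOH lysis, scintillation counting. Uptake normalised to medium specific activity and extract protein; reported as % inhibition.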
row,Structure (SMILES),Inhibition [%]
1,N=C(N)NCCC(=O)O [OMPENACLID],97

# Species: Rattus norvegicus
# Experiment: as §2
# Format: functional
# In short: as §3
row,Structure (SMILES),Inhibition [%]
1,N=C(N)NNCC(=O)O,36

# Target: Sodium- and chloride-dependent creatine transporter 1 (Rattus norvegicus) (UniProt P28570)
# Experiment: In vitro [14C]- creatine uptake (1 mM) was determined in rat A10 smooth muscle cells at a concentration of (1 mM)
row,Structure (SMILES),Inhibition [%]
1,CN(CC(=O)O)C(=N)N [CREATINE],92

# Target: Creatine kinase M-type (Oryctolagus cuniculus) (UniProt P00563)
# Experiment: In vitro kinase activity (phosphorylation) of creatine kinase was determined
# Chain of Creatine kinase M-type (Oryctolagus cuniculus) (P00563 whole entry, looked up): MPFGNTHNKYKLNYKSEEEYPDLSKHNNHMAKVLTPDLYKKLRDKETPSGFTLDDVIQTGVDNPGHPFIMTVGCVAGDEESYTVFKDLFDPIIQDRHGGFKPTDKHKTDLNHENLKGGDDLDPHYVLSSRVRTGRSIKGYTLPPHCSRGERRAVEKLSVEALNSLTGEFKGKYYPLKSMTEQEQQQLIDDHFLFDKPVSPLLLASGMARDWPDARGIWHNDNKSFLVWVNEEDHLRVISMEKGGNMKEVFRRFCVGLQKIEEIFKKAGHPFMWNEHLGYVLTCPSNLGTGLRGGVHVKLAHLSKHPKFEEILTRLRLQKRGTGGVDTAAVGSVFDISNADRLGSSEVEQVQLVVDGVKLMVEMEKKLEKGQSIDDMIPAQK
row,Activity,Structure (SMILES)
1,5,N=C(N)NCCC(=O)O [OMPENACLID]
2,100,CN(CC(=O)O)C(=N)N [CREATINE]
3,0.5,N=C(N)NNCC(=O)O
